Results from ChEMBL document CHEMBL1124188, “Soft drugs. 7. Soft beta-blockers for systemic and ophthalmic use” (J Med Chem, 1988).

Key:
[1] = species on record: Homo sapiens; test: In vitro hydrolytic rate constant determined in human blood; assay type: ADME
Method in brief: (§1)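 Compounds were placed in human blood, and samples were withdrawn over time. Each sample was mixed at once with ice-cold acetonitrile and centrifuged. The supernatant was analysed by reverse-phase C18 HPLC with variable-wavelength UV detection. Disappearance was treated as pseudo-first-order. Values are the mean of at least four runs ± SE of the mean.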

[2] = (§2) Half life period determined in human blood; assay type: ADME, organism-based; method in brief: as §1
[3] = species on record: Homo sapiens; test: as §2; assay type: ADME, organism-based; conditions: in vitro; method in brief: as §1

SMILES | K [1] [min⁻¹] | half-life [2] [min] | half-life ([2]; human blood) [min] | T1/2 [3] [min]
CC(C)NCC(O)COc1ccc(CC(=O)OCCC23CC4CC(CC(C4)C2)C3)cc1 (centres undefined) [ADAPROLOL] | 0.1 | 6.9 | – | –
CC(C)NCC(O)COc1ccc(CC(=O)OCC23CC4CC(CC(C4)C2)C3)cc1 (centres undefined) | 0.015 | – | 46.2 | –
CC(C)NCC(O)COc1ccc(CC(=O)OCC(=O)OC2CCCCC2)cc1 (centres undefined) | 0.154 | – | 4.5 | –
COC(=O)CCc1ccc(OCC(O)CNC(C)C)cc1 (centres undefined) [ESMOLOL] | 0.0033 | – | – | 210

More lines, now with the values ahead:

K [1] [min⁻¹] | half-life [2] [min] | half-life ([2]; human blood) [min] | T1/2 [3] [min] | SMILES
0.0009 | – | 770 | – | CC(C)NCC(O)COc1ccc(CC(=O)OC2CC3CCC2(C)C3(C)C)cc1 (centres undefined)
35000 | – | – | 19.8 | CC(C)NCC(O)COc1ccc(CC(=O)OC2CC3CCC2C3)cc1 (stereo in doubt; 3e)
0.02 | – | 34.6 | – | CC(C)NCC(O)COc1ccc(CC(=O)OC2CC3CCC2C3)cc1 (stereo in doubt; 3f)
